How the values were obtained:
[1] = molecular target: Tyrosine-protein kinase Blk (Homo sapiens) (UniProt P51451); assay: Inhibition of recombinant full length His-tagged human Blk cytoplasmic domain expressed in Baculovirus expression system at 1 uM by FRET assay relative to control
[2] = molecular target: 5-hydroxytryptamine receptor 1B (Homo sapiens) (UniProt P28222); assay: Binding affinity to 5HT1B receptor (unknown origin) receptor at 10 uM relative to control
Method in brief: (§1)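 Broad radioligand-binding and enzyme screening panel covering 42 targets (biogenic amine and neuropeptide receptors, ion channels, neurotransmitter transporters, acetylcholinesterase). Single test concentration of 10 μM. Results expressed as binding relative to control, with a hit defined as >50% of control.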

[3] = molecular target: Tyrosine-protein kinase JAK2 (Homo sapiens) (UniProt O60674); assay: Inhibition of recombinant GST-tagged human JAK2 catalytic domain (809 to 1153 residues) expressed in baculovirus expression system at 1 uM by FRET relative to control
Method in brief: (§2)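 Single-point screen at 1 μM compound in a 220-kinase panel run by Life Technologies (SelectScreen). Z′-LYTE format: phosphorylation of a labeled peptide substrate read by FRET. Values are reported as percent inhibition.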

[4] = molecular target: Tyrosine-protein kinase receptor TYRO3 (Homo sapiens) (UniProt Q06418); assay: Inhibition of recombinant full length GST-tagged human Rse cytoplasmic domain (451 to 890 residues) expressed in baculovirus expression system at 1 uM by FRET assay relative to control
Method in brief: (§3)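 Single-concentration screen at 1 μM in Life Technologies SelectScreen, across a 220-kinase panel. Z′-LYTE format measures phosphorylation of a labeled peptide by FRET. Results are reported as percent inhibition.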

[5] = molecular target: Dual specificity protein kinase TTK (Homo sapiens) (UniProt P33981); assay: Inhibition of recombinant full length GST-tagged human TTK expressed in baculovirus expression system at 1 uM by FRET assay relative to control
[6] = molecular target: Sodium-dependent serotonin transporter (Homo sapiens) (UniProt P31645); assay: Binding affinity to 5HT transporter (unknown origin) at 10 uM relative to control; method in brief: as §1
[7] = molecular target: SRSF protein kinase 1 (Homo sapiens) (UniProt Q96SB4); assay: Inhibition of recombinant full length His-tagged human SRPK1 expressed in baculovirus expression system at 1 uM by FRET assay relative to control
[8] = molecular target: Muscarinic acetylcholine receptor M3 (Homo sapiens) (UniProt P20309); assay: Binding affinity to recombinant human M3 acetylcholine receptor at 10 uM relative to control; method in brief: as §1
[9] = molecular target: Protein-tyrosine kinase 6 (Homo sapiens) (UniProt Q13882); assay: Inhibition of recombinant full length His-tagged human Brk cytoplasmic domain expressed in baculovirus expression system at 1 uM by FRET assay relative to control
[10] = molecular target: Cyclin-dependent kinase 5/CDK5 activator 1 (Homo sapiens) (UniProt Q00535+Q15078); assay: Inhibition of recombinant full length His/GST-tagged human CDK5/p25 expressed in baculovirus expression system at 1 uM by FRET assay relative to control
[11] = molecular target: Leucine-rich repeat serine/threonine-protein kinase 2 (Homo sapiens) (UniProt Q5S007); assay: Inhibition of recombinant GST-tagged human LRRK2 catalytic domain (970 to 2527 residues) expressed in baculovirus expression system at 1 uM by FRET assay relative to control; method in brief: as §2
[12] = molecular target: Serine/threonine-protein kinase PLK2 (Homo sapiens) (UniProt Q9NYY3); assay: Inhibition of full length recombinant GST-tagged human PLK2 expressed in baculovirus expression system at 1 uM by FRET assay relative to control
[13] = molecular target: Serine/threonine-protein kinase MARK1 (Homo sapiens) (UniProt Q9P0L2); assay: Inhibition of recombinant full Length GST-tagged human MARK1 expressed in baculovirus expression system at 1 uM by FRET assay relative to control; method in brief: as §3
[14] = molecular target: Cyclin-dependent kinase 1/cyclin B1 (Homo sapiens) (UniProt P06493+P14635); assay: Inhibition of recombinant full length His-tagged human CDK1/CyclinB expressed in baculovirus expression system at 1 uM by FRET assay relative to control
[15] = molecular target: Serine/threonine-protein kinase 24 (Homo sapiens) (UniProt Q9Y6E0); assay: Inhibition of recombinant full length GST-tagged human MST3 expressed in baculovirus at 1 uM by FRET assay relative to control; method in brief: as §3
[16] = molecular target: Insulin receptor (Homo sapiens) (UniProt P06213); assay: Inhibition of recombinant His-tagged human InsR (1011 to 1382 residues) expressed in baculovirus expression system at 1 uM by FRET relative to control; method in brief: as §2
[17] = molecular target: GABA-A receptor; alpha-1/beta-2/gamma-2 (Homo sapiens) (UniProt P14867+P47870+P18507); assay: Binding affinity to GABA-A alpha1beta2gamma2 receptor (unknown origin) at 10 uM relative to control; format: protein-complex assay; method in brief: as §1
[18] = molecular target: Sphingosine kinase 1 (Homo sapiens) (UniProt Q9NYA1); assay: Inhibition of recombinant full length GST-tagged human SPHK1 expressed in baculovirus expression system at 1 uM by FRET assay relative to control; method in brief: as §3
[19] = molecular target: Fibroblast growth factor receptor 1 (Homo sapiens) (UniProt P11362); assay: Inhibition of recombinant His-tagged human FGFR1 cytoplasmic domain expressed in baculovirus expression system at 1 uM by FRET assay relative to control; method in brief: as §2
[20] = molecular target: Aurora kinase A (Homo sapiens) (UniProt O14965); assay: Inhibition of recombinant full length His-tagged human Aurora A expressed in baculovirus expression system at 1 uM by FRET assay relative to control
[21] = molecular target: Myosin light chain kinase, smooth muscle (Homo sapiens) (UniProt Q15746); assay: Inhibition of recombinant human full length N-terminal GST-tagged smMLCK catalytic domain expressed in baculovirus expression system at 1 uM by FRET assay relative to control
[22] = molecular target: Casein kinase II subunit alpha (Homo sapiens) (UniProt P68400); assay: Inhibition of CK2alpha1 (unknown origin) at 1 uM by FRET assay relative to control
Sequence of Casein kinase II subunit alpha (Homo sapiens) (P68400 whole entry, looked up): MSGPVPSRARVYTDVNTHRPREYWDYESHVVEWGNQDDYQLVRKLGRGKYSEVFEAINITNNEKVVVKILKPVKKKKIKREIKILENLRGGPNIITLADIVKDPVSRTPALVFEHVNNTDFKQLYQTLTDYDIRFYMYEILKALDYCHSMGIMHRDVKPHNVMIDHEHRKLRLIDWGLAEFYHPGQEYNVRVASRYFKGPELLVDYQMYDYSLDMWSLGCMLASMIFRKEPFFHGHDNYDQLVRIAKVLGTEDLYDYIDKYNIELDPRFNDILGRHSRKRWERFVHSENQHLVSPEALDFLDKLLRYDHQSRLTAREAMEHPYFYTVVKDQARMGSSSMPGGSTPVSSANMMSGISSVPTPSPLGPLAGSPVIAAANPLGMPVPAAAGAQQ

Sequence of Tyrosine-protein kinase Blk (Homo sapiens) (P51451 2-505 limits assumed): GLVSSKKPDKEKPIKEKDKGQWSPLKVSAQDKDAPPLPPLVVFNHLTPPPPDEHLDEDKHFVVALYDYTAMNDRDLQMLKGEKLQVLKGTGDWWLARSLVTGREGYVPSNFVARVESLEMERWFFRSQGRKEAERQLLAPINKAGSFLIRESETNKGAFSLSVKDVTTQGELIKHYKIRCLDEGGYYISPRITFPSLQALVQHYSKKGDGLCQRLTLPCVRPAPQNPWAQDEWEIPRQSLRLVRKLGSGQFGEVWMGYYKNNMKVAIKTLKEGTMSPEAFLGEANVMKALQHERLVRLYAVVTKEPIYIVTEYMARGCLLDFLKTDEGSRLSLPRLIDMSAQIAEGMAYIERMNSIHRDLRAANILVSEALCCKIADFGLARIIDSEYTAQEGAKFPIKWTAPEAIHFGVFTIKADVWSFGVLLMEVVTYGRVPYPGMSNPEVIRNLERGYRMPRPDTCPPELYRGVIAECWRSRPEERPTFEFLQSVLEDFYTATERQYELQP
Sequence of Cyclin-dependent kinase 5/CDK5 activator 1 (Homo sapiens) (Q00535 whole entry, the tested form may be a part): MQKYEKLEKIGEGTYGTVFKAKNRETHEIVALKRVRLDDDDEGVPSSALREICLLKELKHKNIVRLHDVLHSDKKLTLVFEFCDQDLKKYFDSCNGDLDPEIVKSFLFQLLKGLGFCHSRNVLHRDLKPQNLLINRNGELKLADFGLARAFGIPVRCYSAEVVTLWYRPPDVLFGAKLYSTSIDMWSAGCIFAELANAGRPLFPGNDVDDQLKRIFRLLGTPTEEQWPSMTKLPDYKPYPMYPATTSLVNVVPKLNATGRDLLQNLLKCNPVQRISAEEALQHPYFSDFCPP
Sequence of Cyclin-dependent kinase 5/CDK5 activator 1 (Homo sapiens) (Q15078 99-307 partner limits assumed): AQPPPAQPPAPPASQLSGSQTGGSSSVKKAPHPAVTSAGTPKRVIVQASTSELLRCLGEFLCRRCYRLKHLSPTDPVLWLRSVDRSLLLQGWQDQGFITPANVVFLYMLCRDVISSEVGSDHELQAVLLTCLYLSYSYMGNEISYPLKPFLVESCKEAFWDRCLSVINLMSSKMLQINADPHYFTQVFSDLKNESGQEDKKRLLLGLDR
Sequence of Myosin light chain kinase, smooth muscle (Homo sapiens) (Q15746 whole entry, the tested form may be a part): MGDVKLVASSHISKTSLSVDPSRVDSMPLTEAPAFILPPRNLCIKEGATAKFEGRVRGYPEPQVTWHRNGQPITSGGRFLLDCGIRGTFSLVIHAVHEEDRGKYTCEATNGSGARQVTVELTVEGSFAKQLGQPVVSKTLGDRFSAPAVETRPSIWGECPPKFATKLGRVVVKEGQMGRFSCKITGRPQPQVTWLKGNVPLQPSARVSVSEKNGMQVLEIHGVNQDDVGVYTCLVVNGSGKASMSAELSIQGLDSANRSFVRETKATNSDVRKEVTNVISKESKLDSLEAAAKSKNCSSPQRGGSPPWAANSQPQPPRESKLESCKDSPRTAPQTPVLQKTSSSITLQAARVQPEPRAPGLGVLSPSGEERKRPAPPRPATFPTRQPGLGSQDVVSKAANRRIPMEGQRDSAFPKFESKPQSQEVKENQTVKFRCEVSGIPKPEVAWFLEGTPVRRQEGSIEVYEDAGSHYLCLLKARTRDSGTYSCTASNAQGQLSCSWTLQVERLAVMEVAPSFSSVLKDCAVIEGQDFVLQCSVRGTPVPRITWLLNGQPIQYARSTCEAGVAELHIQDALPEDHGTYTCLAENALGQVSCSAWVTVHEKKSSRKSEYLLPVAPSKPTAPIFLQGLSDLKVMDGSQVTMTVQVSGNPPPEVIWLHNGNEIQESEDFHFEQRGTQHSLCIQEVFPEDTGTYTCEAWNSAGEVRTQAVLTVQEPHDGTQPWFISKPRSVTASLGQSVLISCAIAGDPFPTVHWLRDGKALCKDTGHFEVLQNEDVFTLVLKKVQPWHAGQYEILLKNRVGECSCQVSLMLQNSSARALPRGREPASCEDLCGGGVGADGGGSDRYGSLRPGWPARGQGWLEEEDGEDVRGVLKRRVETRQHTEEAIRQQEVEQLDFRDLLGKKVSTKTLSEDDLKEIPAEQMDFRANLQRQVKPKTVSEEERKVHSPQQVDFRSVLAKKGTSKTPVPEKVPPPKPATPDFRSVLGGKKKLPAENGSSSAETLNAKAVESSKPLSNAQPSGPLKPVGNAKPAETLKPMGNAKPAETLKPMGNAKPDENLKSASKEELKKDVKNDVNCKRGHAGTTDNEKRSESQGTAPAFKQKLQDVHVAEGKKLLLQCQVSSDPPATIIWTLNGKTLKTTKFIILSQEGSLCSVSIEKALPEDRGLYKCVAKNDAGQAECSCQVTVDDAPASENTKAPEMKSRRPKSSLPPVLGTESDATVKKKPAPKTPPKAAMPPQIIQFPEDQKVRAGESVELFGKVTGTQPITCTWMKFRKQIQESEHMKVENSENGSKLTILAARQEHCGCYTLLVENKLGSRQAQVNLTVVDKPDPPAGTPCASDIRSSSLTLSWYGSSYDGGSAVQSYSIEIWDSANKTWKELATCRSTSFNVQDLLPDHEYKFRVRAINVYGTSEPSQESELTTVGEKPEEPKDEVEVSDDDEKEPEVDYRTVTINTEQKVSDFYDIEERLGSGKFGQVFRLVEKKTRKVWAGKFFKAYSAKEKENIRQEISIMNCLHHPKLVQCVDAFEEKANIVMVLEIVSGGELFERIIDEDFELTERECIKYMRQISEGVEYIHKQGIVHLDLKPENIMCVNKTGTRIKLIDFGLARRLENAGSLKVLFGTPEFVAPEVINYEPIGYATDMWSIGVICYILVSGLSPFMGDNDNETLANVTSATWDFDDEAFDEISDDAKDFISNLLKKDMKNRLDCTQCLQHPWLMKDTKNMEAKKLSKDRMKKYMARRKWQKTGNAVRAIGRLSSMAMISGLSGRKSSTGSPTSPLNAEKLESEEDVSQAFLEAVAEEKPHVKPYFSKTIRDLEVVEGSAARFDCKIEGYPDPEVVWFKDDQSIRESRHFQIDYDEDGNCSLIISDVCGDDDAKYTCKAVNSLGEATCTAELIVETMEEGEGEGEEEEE
Sequence of Sodium-dependent serotonin transporter (Homo sapiens) (P31645 whole entry, looked up): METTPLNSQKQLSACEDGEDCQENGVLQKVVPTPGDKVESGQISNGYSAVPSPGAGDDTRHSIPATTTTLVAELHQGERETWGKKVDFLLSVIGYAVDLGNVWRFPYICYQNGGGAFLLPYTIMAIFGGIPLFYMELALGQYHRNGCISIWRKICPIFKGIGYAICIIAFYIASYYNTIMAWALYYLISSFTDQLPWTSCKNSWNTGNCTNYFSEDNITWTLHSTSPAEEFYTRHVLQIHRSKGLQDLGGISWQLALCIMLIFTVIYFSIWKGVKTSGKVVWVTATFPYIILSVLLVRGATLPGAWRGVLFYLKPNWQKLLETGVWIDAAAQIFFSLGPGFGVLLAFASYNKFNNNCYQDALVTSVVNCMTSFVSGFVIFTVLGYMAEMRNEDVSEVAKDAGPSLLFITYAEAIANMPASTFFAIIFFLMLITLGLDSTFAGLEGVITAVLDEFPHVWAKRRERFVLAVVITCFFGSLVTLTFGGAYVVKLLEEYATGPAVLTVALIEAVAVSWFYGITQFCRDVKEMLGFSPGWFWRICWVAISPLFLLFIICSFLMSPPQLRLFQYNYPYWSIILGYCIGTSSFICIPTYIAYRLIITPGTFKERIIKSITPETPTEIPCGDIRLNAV
Sequence of Serine/threonine-protein kinase MARK1 (Homo sapiens) (Q9P0L2 whole entry, looked up): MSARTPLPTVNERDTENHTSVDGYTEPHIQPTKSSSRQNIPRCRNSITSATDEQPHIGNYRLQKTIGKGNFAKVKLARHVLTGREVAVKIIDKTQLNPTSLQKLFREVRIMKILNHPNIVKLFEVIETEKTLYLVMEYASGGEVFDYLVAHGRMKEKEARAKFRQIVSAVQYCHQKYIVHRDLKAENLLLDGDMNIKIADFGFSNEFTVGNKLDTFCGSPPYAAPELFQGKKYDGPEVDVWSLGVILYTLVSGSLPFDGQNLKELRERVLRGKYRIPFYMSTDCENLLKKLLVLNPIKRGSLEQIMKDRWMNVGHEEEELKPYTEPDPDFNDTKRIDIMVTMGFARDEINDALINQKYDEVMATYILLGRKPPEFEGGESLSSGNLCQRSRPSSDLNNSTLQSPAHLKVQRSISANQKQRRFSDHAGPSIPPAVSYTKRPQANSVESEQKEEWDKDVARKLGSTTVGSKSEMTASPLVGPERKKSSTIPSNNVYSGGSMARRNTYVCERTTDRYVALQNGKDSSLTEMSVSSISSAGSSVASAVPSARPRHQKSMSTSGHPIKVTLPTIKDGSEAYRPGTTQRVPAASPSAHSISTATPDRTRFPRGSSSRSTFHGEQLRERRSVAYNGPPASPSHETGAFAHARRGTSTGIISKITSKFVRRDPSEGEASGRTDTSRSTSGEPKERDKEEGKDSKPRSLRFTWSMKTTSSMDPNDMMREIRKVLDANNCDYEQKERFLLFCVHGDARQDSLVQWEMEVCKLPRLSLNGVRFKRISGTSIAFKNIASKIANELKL

| SMILES | inhibition [1] | Activity [2] | inhibition [3] | inhibition [4] | inhibition [5] | Activity [6] | inhibition [7] | Activity [8] | inhibition [9] | inhibition [10] | inhibition [11] | inhibition [12] | inhibition [13] | inhibition [14] | inhibition [15] | inhibition [16] | Activity [17] | inhibition [18] | inhibition [19] | inhibition [20] | also measured |
| --- | --- | --- | --- | --- | --- | --- | --- | --- | --- | --- | --- | --- | --- | --- | --- | --- | --- | --- | --- | --- | --- |
| CC(C)n1nc(-c2cnc(N)c(OC(F)(F)F)c2)cc1[C@H]1[C@@H]2CN(C3COC3)C[C@@H]21 | 5.3% | > 50% | 4.6% | 11.2% | 14.2% | > 50% | 1% | > 50% | 7.8% | -0.8% | 15.7% | 17.3% | 11.4% | 16% | -9.5% | 16.6% | > 50% | -0.2% | 2.4% | 16.2% | inhibition [21]: 19.6%; inhibition [22]: 1.5% |
| Nc1ncc(-c2cc([C@H]3[C@@H]4CN(C5COC5)C[C@@H]43)n(CC3CC3)n2)cc1C(F)(F)F | 27.4% | > 50% | 20.4% | 11.3% | 11.2% | > 50% | -1.7% | > 50% | 5.8% | 9.6% | 20.6% | 2.7% | 12.1% | 2.4% | -7.7% | 11.9% | > 50% | -3.3% | 3.4% | 27.2% | inhibition [21]: 11.7%; inhibition [22]: 3.5% |
